Measurements taken from article PMC2757176 (The Journal of biological chemistry, 2009).
Non-standard residues stand in square brackets, D forms with d. Residues, ends and D or L forms follow the SMILES beside them. *: point of attachment. Biotin = O=C1N[C@H]2[C@H](CS[C@H]2CCCCC(=O)*)N1; pY = N[C@@H](Cc1ccc(OP(=O)(O)O)cc1)C(=O)O

What was measured:
Test in all cases: Biacore
Format in all cases: binding
human FYN SH3-SH2 = human FYN SH3-SH2 (Homo sapiens, UniProt P06241)
human PLC-γ1 SH2 N+C = biological target: T1, human PLC-γ1 SH2 N+C (Homo sapiens, UniProt P19174); conditions: ratio of SPR affinities, PLC-γ1 SH2 N+C versus FYN-SH3-SH2
T1 sequence (P19174 545-749): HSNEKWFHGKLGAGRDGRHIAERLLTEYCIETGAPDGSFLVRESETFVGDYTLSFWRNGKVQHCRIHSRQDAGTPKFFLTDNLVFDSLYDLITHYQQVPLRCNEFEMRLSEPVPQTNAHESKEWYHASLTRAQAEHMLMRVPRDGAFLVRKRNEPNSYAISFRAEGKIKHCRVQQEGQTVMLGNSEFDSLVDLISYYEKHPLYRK

human LCK SH3-SH2 = human LCK SH3-SH2 (Homo sapiens, UniProt P06239)
Chain of human LCK SH3-SH2 (P06239 58-230): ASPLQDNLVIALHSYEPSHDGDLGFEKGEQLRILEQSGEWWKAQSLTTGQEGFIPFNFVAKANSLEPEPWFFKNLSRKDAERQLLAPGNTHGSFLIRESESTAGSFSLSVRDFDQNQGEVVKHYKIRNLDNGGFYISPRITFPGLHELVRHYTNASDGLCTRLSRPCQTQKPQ
In short: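 Recombinant human LCK SH3-SH2 (aa 58–230), N-terminal His-tagged, nickel-agarose purified, gel-filtered; concentration from A280 using a theoretical extinction coefficient. BIAcore 3000 at 37 °C: ~3000 RU streptavidin amine-coupled to CM5 captured biotinylated peptides (CD2 proline-rich peptides ~100 RU; phospho-CD244 ITSM1 ~25 RU). Protein passed at various concentrations; equilibrium binding fitted for Kd against a control flow cell.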

Chain of human FYN SH3-SH2 (P06241 82-248): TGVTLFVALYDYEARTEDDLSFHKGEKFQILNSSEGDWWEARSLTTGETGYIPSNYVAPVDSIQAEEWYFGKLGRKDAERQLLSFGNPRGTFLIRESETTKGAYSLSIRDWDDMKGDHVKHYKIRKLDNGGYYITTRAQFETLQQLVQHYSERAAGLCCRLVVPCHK

CC(C)C[C@H](NC(=O)[C@@H](NC(=O)[C@H](CC(=O)O)NC(=O)[C@@H](NC(=O)[C@H](Cc1ccc(OP(=O)(O)O)cc1)NC(=O)[C@H](CC(=O)O)NC(=O)[C@H](CO)NC(=O)[C@H](CC(N)=O)NC(=O)[C@H](CO)NC(=O)[C@H](CC(N)=O)NC(=O)CCCC[C@@H]1SC[C@@H]2NC(=O)N[C@@H]21)C(C)C)C(C)C)C(=O)N1CCC[C@H]1C(=O)O [EAT-2 127] (Biotin-NSNSD[pY]VDVLP-OH)
FYN binding, fold weaker than to the CD244 ITSM (human FYN SH3-SH2; ratio of SPR affinities, relative to CD244 ITSM 1 peptide): ~ 5 fold | fold increase in affinity of PLC-γ1 compared with FYN binding (human PLC-γ1 SH2 N+C): 30 fold

CC(C)[C@H](NC(=O)[C@H](CCCNC(=N)N)NC(=O)[C@H](Cc1c[nH]cn1)NC(=O)CNC(=O)[C@@H]1CCCN1C(=O)[C@@H]1CCCN1C(=O)[C@@H]1CCCN1C(=O)[C@@H]1CCCN1C(=O)[C@H](CCCNC(=N)N)NC(=O)[C@H](Cc1c[nH]cn1)NC(=O)[C@H](CO)NC(=O)[C@@H]1CCCN1C(=O)[C@H](C)NC(=O)[C@H](CCC(N)=O)NC(=O)[C@H](CO)NC(=O)[C@H](CCCNC(=N)N)NC(=O)[C@H](Cc1c[nH]cn1)NC(=O)CNC(=O)[C@@H]1CCCN1C(=O)[C@@H]1CCCN1C(=O)[C@@H]1CCCN1C(=O)[C@@H]1CCCN1C(=O)[C@@H]1CCCN1C(=O)[C@H](Cc1c[nH]cn1)NC(=O)CCCC[C@@H]1SC[C@@H]2NC(=O)N[C@@H]21)C(=O)N[C@@H](CCC(N)=O)C(=O)O [CD2-281-305] (Biotin-HPPPPPGHRSQAPSHRPPPPGHRVQ-OH)
Kd (human LCK SH3-SH2): > 1000 µM

CC(C)C[C@H](NC(=O)[C@@H]1CCCN1C(=O)[C@@H]1CCCN1C(=O)CNC(=O)[C@H](CCCCN)NC(=O)[C@H](CCC(N)=O)NC(=O)CCCC[C@@H]1SC[C@@H]2NC(=O)N[C@@H]21)C(=O)N1CCC[C@H]1C(=O)N[C@@H](CCCNC(=N)N)C(=O)N1CCC[C@H]1C(=O)N[C@@H](CCCNC(=N)N)C(=O)N[C@H](C(=O)N[C@@H](CCC(N)=O)C(=O)N1CCC[C@H]1C(=O)N[C@@H](CCCCN)C(=O)N1CCC[C@H]1C(=O)N1CCC[C@H]1C(=O)N[C@@H](Cc1c[nH]cn1)C(=O)NCC(=O)O)C(C)C [CD2-322] (Biotin-QKGPPLPRPRVQPKPPHG-OH)
Kd (human LCK SH3-SH2): > 1000 µM

Biotin-KQFQP[pY]FIPIN-OH [CTLA-4, reference compound]
FYN-SH3-SH2 binding to immobilised peptide (in words) (human FYN SH3-SH2; SPR, 37 °C, biotinylated peptide on streptavidin chip): Negligible binding
